Laboratory results published in ChEMBL document CHEMBL1123867, “Anticonvulsant O-alkyl sulfamates. 2,3:4,5-Bis-O-(1-methylethylidene)-beta-D-fructopyranose sulfamate and related compounds” (1987).
The source made the active and inactive calls. The rule behind the calls is not given here.

Columns and labels:
[1] = system: Mus musculus; test: Anticonvulsant activity by using a standard maximal electroshock test (MES) in mice by intraperitoneal administration of the compound; assay type: functional; details: ip
Method in brief: (§1)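 Supramaximal electroshock: 50-mA current (60 Hz, 0.20 s) via corneal electrodes induced hind-limb tonic extension; inhibition of this component scored as activity. Mice dosed ip and/or po in aqueous solution or suspension (ca. 0.1% Tween 80, distilled water). Tested at 30, 60, 120 and 240 min (sometimes 45 min); ten mice per time point.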

[2] = system: Mus musculus; test: Anticonvulsant activity following p.o. administration by standard maximal electroshock test in mice.; assay type: functional; details: po; method in brief: as §1
[3] = system: Mus musculus; test: Percentage block of the hind-limb tonic-extensor seizure was determined after application of an electric shock to mice for 30 min followed by 50 mg/kg intraperitoneal dose; assay type: functional; method in brief: as §1
[4] = system: Mus musculus; test: LD50 of compound after ip administration after 24 hrs was determined; assay type: functional
[5] = system: Mus musculus; test: Percentage block of the hind-limb tonic-extensor seizure was determined after application of an electric shock to mice for 60 min followed by 50 mg/kg intraperitoneal dose; assay type: functional
Method in brief: (§2)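 Mouse MES test: supramaximal seizure from a 50-mA current (60 Hz, 0.20-s) through corneal electrodes. […] Ten mice per time point. Compound given in aqueous solution or in suspension in ca. 0.1% Tween 80 and distilled water. Free food and water except during testing.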

[6] = system: Mus musculus; test: Percentage block of the hind-limb tonic-extensor seizure was determined after application of an electric shock to mice for 120 min followed by 100 mg/kg peroral dose; assay type: functional; details: route oral; method in brief: as §1
[7] = system: Mus musculus; test: Percentage block of the hind-limb tonic-extensor seizure was determined after application of an electric shock to mice for 30 min followed by 100 mg/kg peroral dose; assay type: functional; details: route oral; method in brief: as §1
[8] = system: Mus musculus; test: Percentage block of the hind-limb tonic-extensor seizure was determined after application of an electric shock to mice for 120 min followed by 50 mg/kg intraperitoneal dose; assay type: functional; method in brief: as §1
[9] = system: Mus musculus; test: Percentage block of the hind-limb tonic-extensor seizure was determined after application of an electric shock to mice for 240 min followed by 100 mg/kg peroral dose; assay type: functional; details: route oral; method in brief: as §1
[10] = system: Mus musculus; test: Percentage block of the hind-limb tonic-extensor seizure was determined after application of an electric shock to mice for 240 min followed by 50 mg/kg intraperitoneal dose; assay type: functional; method in brief: as §1
[11] = system: Mus musculus; test: Neurotoxic dose ED50 after po administration in mice at 1 hrs was determined; assay type: functional
Method in brief: (§3)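 Neurotoxicity measured in mice with the rotoreel test after oral dosing. TD50 is the neurotoxic dose ED50, read at 1 h (peak time for TD50) and at 4 h (approximate peak time for the MES ED50). Compound was given as an aqueous solution or as a suspension in about 0.1% Tween 80 in distilled water. Animals had free access to food and water except during testing.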

[12] = system: Mus musculus; test: Percentage block of the hind-limb tonic-extensor seizure was determined after application of an electric shock to mice for 60 min followed by 100 mg/kg peroral dose; assay type: functional; details: route oral; method in brief: as §2
[13] = system: Mus musculus; test: Neurotoxic dose ED50 after po administration in mice at 4 hrs was determined; assay type: functional; method in brief: as §3
[14] = system: Mus musculus; test: Anticonvulsant activity by using a standard maximal electroshock test (MES) in mice, by 100 mg/kg intraperitoneal administration of the compound; I=inactive, 0-10% block; assay type: functional, organism-based; set-up: dose 100 mg/kg; method in brief: as §1
[15] = system: Mus musculus; test: Anticonvulsant activity by using a standard maximal electroshock test (MES) in mice, by 200 mg/kg peroral administration of the compound; I=inactive, 0-10% block; assay type: functional, organism-based; set-up: dose 200 mg/kg; method in brief: as §1
[16] = system: Mus musculus; test: Percentage block of the hind-limb tonic-extensor seizure was determined after application of an electric shock to mice for 60 min followed by 100 mg/kg intraperitoneal dose; assay type: functional; method in brief: as §1
[17] = system: Mus musculus; test: Percentage block of the hind-limb tonic-extensor seizure was determined after application of an electric shock to mice for 120 min followed by 100 mg/kg intraperitoneal dose; assay type: functional; method in brief: as §1
[18] = system: Mus musculus; test: Percentage block of the hind-limb tonic-extensor seizure was determined after application of an electric shock to mice for 120 min followed by 200 mg/kg peroral dose; assay type: functional; details: route oral; method in brief: as §1
[19] = system: Mus musculus; test: Percentage block of the hind-limb tonic-extensor seizure was determined after application of an electric shock to mice for 30 min followed by 100 mg/kg intraperitoneal dose; assay type: functional; method in brief: as §1
[20] = system: Mus musculus; test: Percentage block of the hind-limb tonic-extensor seizure was determined after application of an electric shock to mice for 30 min followed by 200 mg/kg peroral dose; assay type: functional; details: route oral; method in brief: as §1
[21] = system: Mus musculus; test: Percentage block of the hind-limb tonic-extensor seizure was determined after application of an electric shock to mice for 240 min followed by 100 mg/kg intraperitoneal dose; assay type: functional; method in brief: as §1
[22] = system: Mus musculus; test: Percentage block of the hind-limb tonic-extensor seizure was determined after application of an electric shock to mice for 240 min followed by 200 mg/kg peroral dose; assay type: functional; details: route oral; method in brief: as §1
[23] = system: Mus musculus; test: Percentage block of the hind-limb tonic-extensor seizure was determined after application of an electric shock to mice for followed by 200 mg/kg peroral dose; details: route oral
[24] = system: Mus musculus; test: Anticonvulsant activity by using a standard maximal electroshock test (MES) in mice, by intraperitoneal administration of the compound; assay type: functional; details: ip; method in brief: as §1
[25] = system: Mus musculus; test: Percentage block of the hind-limb tonic-extensor seizure was determined after application of an electric shock to mice for 60 min followed by 10 mg/kg intraperitoneal dose; assay type: functional; method in brief: as §1
[26] = system: Mus musculus; test: Percentage block of the hind-limb tonic-extensor seizure was determined after application of an electric shock to mice for 60 min followed by 15 mg/kg peroral dose; assay type: functional; details: route oral; method in brief: as §2
[27] = system: Mus musculus; test: Percentage block of the hind-limb tonic-extensor seizure was determined after application of an electric shock to mice for 120 min followed by 10 mg/kg intraperitoneal dose; assay type: functional; method in brief: as §1
[28] = system: Mus musculus; test: Percentage block of the hind-limb tonic-extensor seizure was determined after application of an electric shock to mice for 120 min followed by 15 mg/kg peroral dose; assay type: functional; details: route oral; method in brief: as §1
[29] = system: Mus musculus; test: Percentage block of the hind-limb tonic-extensor seizure was determined after application of an electric shock to mice for 30 min followed by 10 mg/kg intraperitoneal dose; assay type: functional; method in brief: as §1
[30] = system: Mus musculus; test: Percentage block of the hind-limb tonic-extensor seizure was determined after application of an electric shock to mice for 30 min followed by 15 mg/kg peroral dose; assay type: functional; details: route oral; method in brief: as §1
[31] = system: Mus musculus; test: Percentage block of the hind-limb tonic-extensor seizure was determined after application of an electric shock to mice for 240 min followed by 10 mg/kg intraperitoneal dose; assay type: functional; method in brief: as §1
[32] = system: Mus musculus; test: Percentage block of the hind-limb tonic-extensor seizure was determined after application of an electric shock to mice for 240 min followed by 15 mg/kg peroral dose; assay type: functional; details: route oral; method in brief: as §1
[33] = system: Mus musculus; test: Anticonvulsant activity was determined as percentage of block of the hind-limb tonic-extensor seizure caused by application of an electric shock to mice via corneal electrodes at 30 min by 100 mg/kg intraperitoneal dose; assay type: functional; method in brief: as §1
[34] = system: Mus musculus; test: Anticonvulsant activity was determined as percentage of block of the hind-limb tonic-extensor seizure caused by application of an electric shock to mice via corneal electrodes at 60 min by 100 mg/kg intraperitoneal dose; assay type: functional; method in brief: as §1
[35] = system: Mus musculus; test: Anticonvulsant activity was determined as percentage of block of the hind-limb tonic-extensor seizure caused by application of an electric shock to mice via corneal electrodes at 60 min by 200 mg/kg peroral dose; assay type: functional; details: route oral; method in brief: as §1
[36] = system: Mus musculus; test: Anticonvulsant activity was determined as percentage of block of the hind-limb tonic-extensor seizure caused by application of an electric shock to mice via corneal electrodes at 120 min by 100 mg/kg intraperitoneal dose; assay type: functional; method in brief: as §1
[37] = system: Mus musculus; test: Anticonvulsant activity was determined as percentage of block of the hind-limb tonic-extensor seizure caused by application of an electric shock to mice via corneal electrodes at 120 min by 200 mg/kg peroral dose; assay type: functional; details: route oral; method in brief: as §1
[38] = system: Mus musculus; test: Anticonvulsant activity was determined as percentage of block of the hind-limb tonic-extensor seizure caused by application of an electric shock to mice via corneal electrodes at 240 min by 200 mg/kg peroral dose; assay type: functional; details: route oral; method in brief: as §1
[39] = system: Mus musculus; test: Anticonvulsant activity was determined as percentage of block of the hind-limb tonic-extensor seizure caused by application of an electric shock to mice via corneal electrodes at 240 min by 100 mg/kg intraperitoneal dose; assay type: functional; method in brief: as §1
[40] = system: Mus musculus; test: Percentage block of the hind-limb tonic-extensor seizure was determined after application of an electric shock to mice for 60 min followed by 40 mg/kg peroral dose; assay type: functional; details: route oral; method in brief: as §2
[41] = system: Mus musculus; test: Percentage block of the hind-limb tonic-extensor seizure was determined after application of an electric shock to mice for 30 min followed by 40 mg/kg peroral dose; assay type: functional; details: route oral; method in brief: as §1
[42] = system: Mus musculus; test: Percentage block of the hind-limb tonic-extensor seizure was determined after application of an electric shock to mice for 120 min followed by 40 mg/kg peroral dose; assay type: functional; details: route oral; method in brief: as §1
[43] = system: Mus musculus; test: Percentage block of the hind-limb tonic-extensor seizure was determined after application of an electric shock to mice for 240 min followed by 40 mg/kg peroral dose; assay type: functional; details: route oral; method in brief: as §1
[44] = system: Mus musculus; test: Anticonvulsant activity by using a standard maximal electroshock test (MES) in mice, by intraperitoneal administration of the compound; Range 50-100 mg/kg; assay type: functional; details: ip; method in brief: as §1
[45] = system: Mus musculus; test: Percentage block of the hind-limb tonic-extensor seizure was determined after application of an electric shock to mice for 60 min followed by 200 mg/kg peroral dose; assay type: functional; details: route oral; method in brief: as §2

CC1(C)O[C@@H]2[C@@H](CO[C@@]3(COS(N)(=O)=O)OC(C)(C)O[C@@H]23)O1 [TOPIRAMATE]
ED50 [1]: 64 mg/kg
ED50 [2]: 61 mg/kg
Block [3]: 20%
LD50 [4]: > 1000 mg/kg
Block [5]: 60%
Block [6]: 80%
Block [7]: 40%
Block [8]: 70%
Block [9]: 100%
Block [10]: 50%
TD50 [11]: 407 mg/kg
Block [12]: 80%
TD50 [13]: 1100 mg/kg

CC1(C)C2CCC(COS(N)(=O)=O)C1C2 (configuration not stated)
ED50 [14]: inactive
ED50 [15]: inactive
Block [16]: 10%
Block [17]: 0%
Block [18]: 10%
Block [19]: 10%
Block [20]: 10%
Block [21]: 0%
Block [22]: 0%
Block [23]: 10%

O=C1NC(=O)C(c2ccccc2)(c2ccccc2)N1 [PHENYTOIN]
ED50 [24]: 10 mg/kg
ED50 [2]: 10 mg/kg
Block [25]: 60%
Block [26]: 80%
Block [27]: 80%
Block [28]: 70%
Block [29]: 60%
Block [30]: 50%
Block [31]: 70%
Block [32]: 30%

NS(=O)(=O)OCC1COC2(CCCCC2)O1 (configuration not stated)
ED50 [24]: 169 mg/kg
ED50 [2]: ~150 mg/kg
Block [33]: 30%
Block [34]: 10%
Block [35]: 30%
Block [36]: 0%
Block [37]: 20%
Block [38]: 10%
Block [20]: 70%
Block [39]: 0%

NS(=O)(=O)Cc1noc2ccccc12 [ZONISAMIDE]
Block [40]: 40%
Block [41]: 20%
Block [42]: 40%
Block [43]: 50%

CNS(=O)(=O)OC[C@@]12OC[C@H]3OC(C)(C)OC3C1OC(C)(C)O2 (some centres not stated)
ED50 [44]: 50 mg/kg
ED50 [2]: 200 mg/kg
Block [16]: 90%
Block [17]: 80%
Block [18]: 100%
Block [19]: 30%
Block [20]: 20%
Block [21]: 30%
Block [22]: 100%
Block [45]: 70%
